These results are taken from ChEMBL document CHEMBL1127621, “Electron-deficient DNA-intercalating agents as antitumor drugs: aza analogues of the experimental clinical agent N-[2-(dimethylamino)ethyl]acridine-4-carboxamide” (J Med Chem, 1994).

Structures are written as SMILES. Activity calls are given as the source filed them. The rule behind the calls is not given here.

The subject of experiment [1] is Mus musculus. Description: Percentage increase in lifespan of P388 tumor-bearing mice compared with tumor-bearing controls at optimal dose of 65 mg/kg/day; NA= Not active. In kind it is functional, organism-based. The gist of the method: (§1)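 Mice were inoculated ip with 10^6 P388 leukemia cells. Drug was given ip on days 1, 5 and 9 in 0.1 mL of 30% v/v EtOH-water, with dose in mg/kg/day. Optimal dose was determined, and ILS is the % lifespan increase over tumor-bearing controls at that dose.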

Experiment [2] has as its system P388. As to the kind of experiment: Inhibition of P388 leukemia cells growth in culture. In kind it is functional, cell-based. The conditions noted are these: Mus musculus. The gist of the method: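 P388 leukemia cells in exponential growth were exposed to drug for 70 h. IC50 is the micromolar concentration that reduces cell growth to 50% of control values.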
Experiment [3] relates to Nucleic Acid. As to the kind of experiment: Inhibitory concentration against ethidium bromide binding to [poly(dA-dT)] [poly(dA-dT)]. It counts as nucleic-acid assay. The method in brief:
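Fluorometric ethidium displacement using poly[d(A-T)]. C50 is the micromolar ligand concentration that displaces 50% of previously bound ethidium. For intercalators it is inversely proportional to the ligand–DNA association constant.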

Experiment [4] deals with Mus musculus. As to the kind of experiment: Optimal dose required to inhibit P388 leukemia cells when administered intraperitoneally in mice. It counts as functional. The method in brief:
as §1

Experiment [5] has as its system Mus musculus. As to the kind of experiment: Percentage increase in lifespan of P388 tumor-bearing mice compared with tumor-bearing controls at optimal dose of 150 mg/kg/day; NA = Not active. It counts as functional, organism-based. The gist of the method:
as §1

The subject of experiment [6] is Mus musculus. As to the kind of experiment: Percentage increase in lifespan of P388 tumor-bearing mice compared with tumor-bearing controls at optimal dose of 65 mg/kg/day; NA=Not active. In kind it is functional, organism-based. The gist of the method: as §1
The test system of experiment [7] is Mus musculus. Description: Percentage increase in lifespan of P388 tumor-bearing mice compared with tumor-bearing controls at optimal dose of 65 mg/kg/day. In kind it is functional.

A word on the ILS: it is how much longer treated animals lived than controls. Usually IC50 stands for the concentration at which inhibition is half-maximal. Lower therefore signals greater potency in that assay. Turning to `C[N+](C)(C)CC(=O)N/N=C\c1cccc2cc3cccnc3nc12`, in experiment [1], the ILS entry was “inactive”. This molecule had an IC50 in experiment [2] of 1.65 µM. The C50 in experiment [3] was 11.1 µM. The same molecule returned an OD in experiment [4] of 65 mg/kg/day.

In the case of `CN(C)CCNC(=O)c1ccc([N+](=O)[O-])c2cc3cnccc3nc12`, the IC50 in experiment [2] turned out to be 5 µM. In experiment [3], this molecule gave a C50 of 4.4 µM.

`CN(C)CCNC(=O)c1cccc2c(=O)c3ccccc3[nH]c12` showed a half-inhibitory concentration (IC50) in experiment [2] of 1.7 µM. The C50 in experiment [3] turned out to be 15 µM. For the same molecule, in experiment [5], the ILS result is “inactive”.

In turn, `CN(C)CCNC(=O)c1cccc2cc3cccnc3nc12` showed an IC50 in experiment [2] of 0.49 µM. This molecule gave a C50 in experiment [3] of 7.6 µM. In addition, the ILS result in experiment [6] is “inactive”.

The molecule `Oc1c2cccc(/C=N\NC3=NCCN3)c2nc2cccnc12` came in with a 50% inhibitory concentration (IC50) in experiment [2] greater than 40 µM. Further, the C50 in experiment [3] came to 9.6 µM.

In experiment [2], `C(=N/NC1=NCCN1)/c1cccc2cc3cccnc3nc12` displayed an IC50 of 12 µM. The same molecule registered a C50 in experiment [3] of 5 µM.

`C(=N/NC1=NCCN1)/c1cccc2cc3cnccc3nc12` had an IC50 in experiment [2] of 12.3 µM. This molecule displayed a C50 in experiment [3] of 6.6 µM.

For `C(=N/NC1=NCCN1)/c1cccc2cc3ncccc3nc12`, in experiment [1], the ILS result was “inactive”. The IC50 in experiment [2] turned out to be 3.3 µM. This molecule had a C50 in experiment [3] of 5.4 µM. In experiment [4], this molecule displayed an OD of 45 mg/kg/day.

In the case of `CN(C)CCNC(=O)c1cccc2c(O)c3cccnc3nc12`, the IC50 in experiment [2] worked out at 5.5 µM. This molecule also returned a C50 in experiment [3] of 27.7 µM. Further, the ILS result in experiment [5] is “inactive”.

As to `CN(C)CCNC(=O)c1ccc([N+](=O)[O-])c2cc3cccnc3nc12`, the ILS entry in experiment [1] was “inactive”. In addition, the IC50 in experiment [2] worked out at 0.15 µM. This molecule registered a C50 in experiment [3] of 2.1 µM. In experiment [4], this molecule registered an OD of 20 mg/kg/day.

`CN(C)CCNC(=O)c1cc([N+](=O)[O-])cc2c(O)c3cccnc3nc12` gave an IC50 in experiment [2] of 1.3 µM. For the same molecule, the C50 in experiment [3] was found to be 11 µM.

Molecule `C(=N/NC1=NCCN1)/c1cccc2cc3ccncc3nc12` gave a 50% inhibitory concentration (IC50) in experiment [2] of 25 µM. For the same molecule, the C50 in experiment [3] amounted to 5.9 µM.

`CN(C)CCNC(=O)c1ccc([N+](=O)[O-])c2c(O)c3cnccc3nc12` displayed an IC50 in experiment [2] of 1 µM. Besides, the C50 in experiment [3] turned out to be 6.2 µM.

In experiment [2], `CN(C)CCNC(=O)c1ccc([N+](=O)[O-])c2c(O)c3cccnc3nc12` registered a concentration for half-maximal inhibition (IC50) of 0.018 µM. For the same molecule, in experiment [3], the C50 came to 10.4 µM. Also, the OD in experiment [4] was determined as 65 mg/kg/day. Further, the increase in life span (ILS) at 65 mg/kg/day in experiment [7] was found to be 31%.

In experiment [2], `CN(C)CCNC(=O)C1=CC=C([N+](=O)[O-])C2C(=O)c3ccccc3N=C12` (stereo unspecified) had a concentration for half-maximal inhibition (IC50) of 0.55 µM. In experiment [3], this molecule came in with a C50 of 23 µM.

Molecule `C[N+](C)(C)CC(=O)N/N=C\c1cccc2c(O)c3cccnc3nc12` yielded an IC50 in experiment [2] greater than 40 µM. In experiment [3], this molecule returned a C50 of 7.3 µM.

As to `CN(C)CCNC(=O)c1cccc2c(O)c3cc([N+](=O)[O-])ccc3nc12`, half-maximal inhibition in experiment [2] (IC50) required 3.5 µM. Also, the C50 in experiment [3] stood at 5.9 µM.

In experiment [2], `CN(C)CCNC(=O)c1cccc2c(O)c3ccncc3nc12` had an IC50 greater than 40 µM. For the same molecule, the C50 in experiment [3] was determined as 18.5 µM.

Regarding `CN(C)CCNC(=O)c1ccc([N+](=O)[O-])c2cc3ncccc3nc12`, the ILS result in experiment [1] was “inactive”. In experiment [2], this molecule yielded an IC50 of 0.085 µM. The C50 in experiment [3] was 3.1 µM. The OD in experiment [4] was 45 mg/kg/day.

For `CN(C)CCNC(=O)c1cccc2cc3ccncc3nc12`, in experiment [2], the half-maximal inhibitory concentration (IC50) was found to be 8.3 µM. Further, the C50 in experiment [3] was found to be 4.6 µM.

As for `CN(C)CCNC(=O)c1cc([N+](=O)[O-])cc2c(O)c3ccccc3nc12`, the ILS entry in experiment [1] is “inactive”. For the same molecule, the IC50 in experiment [2] is 0.91 µM. Besides, the C50 in experiment [3] turned out to be 4.5 µM. The same molecule registered an OD in experiment [4] of 45 mg/kg/day.

Molecule `Oc1c2cccnc2nc2c(/C=N\NC3=NCCN3)cccc12` showed an IC50 in experiment [2] of 22 µM. Besides, in experiment [3], the C50 came to 4 µM.

Molecule `CN(C)CCNC(=O)c1cccc2cc3ncccc3nc12` displayed an IC50 in experiment [2] of 4.4 µM. Besides, in experiment [3], the C50 was 11.1 µM. Also, the ILS at 65 mg/kg/day in experiment [7] was found to be 48%.

Consider `CN(C)CCNC(=O)c1cccc2c(O)c3cccc([N+](=O)[O-])c3nc12`, for which the midpoint of inhibition in experiment [2], the IC50, lay at 0.083 µM. In experiment [3], this molecule displayed a C50 of 2.4 µM. For the same molecule, the OD in experiment [4] was 45 mg/kg/day. The molecule also gave an increase in life span (ILS) at 65 mg/kg/day in experiment [7] of 65%.

Consider `CN(C)CCNC(=O)c1cccc2c(O)c3ccc([N+](=O)[O-])cc3nc12`, for which the ILS entry in experiment [1] is “inactive”. The molecule also displayed an IC50 in experiment [2] of 1.2 µM. The C50 in experiment [3] came out at 4.1 µM. Further, the OD in experiment [4] came to 65 mg/kg/day.

As to `CN(C)CCNC(=O)c1cccc2cc3ccccc3nc12`, the IC50 in experiment [2] was 0.11 µM. In experiment [3], this molecule gave a C50 of 5 µM. In addition, the ILS at 65 mg/kg/day in experiment [7] came out at 91%.

For `CN(C)CCn1c(=O)c2cccc3c(=O)c4ccncc4n(c1=O)c32`, in experiment [2], the IC50 is greater than 40 µM. This molecule also returned a C50 in experiment [3] of 10.7 µM.

Turning to `CN(C)CCNC(=O)c1cccc2c(O)c3cnccc3nc12`, the IC50 in experiment [2] is greater than 40 µM.
